Measured values from ChEMBL document CHEMBL2311487, “Total synthesis of bicyclic depsipeptides spiruchostatins C and D and investigation of their histone deacetylase inhibitory and antiproliferative activities” (Eur J Med Chem, 2013).

Columns and labels:
St-4 = assay: Growth inhibition of human St-4 cells by sulforhodamine B colorimetric method; format: functional
Method in brief: (§1)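 Tested in a human cancer cell line panel. Five concentrations were used per compound, spanning either 10^-10–10^-6 M or 10^-8–10^-4 M. Growth was read by sulforhodamine B colorimetry.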

[1] = Growth inhibition of human MKN1 cells by sulforhodamine B colorimetric method; format: functional; settings: MKN-1; method in brief: as §1
DMS-273 = assay: Growth inhibition of human DMS273 cells by sulforhodamine B colorimetric method; format: functional; method in brief: as §1
OVCAR-5 = assay: Growth inhibition of human OVCAR5 cells by sulforhodamine B colorimetric method; format: functional; method in brief: as §1
U-251 = assay: Growth inhibition of human U251 cells by sulforhodamine B colorimetric method; format: functional; method in brief: as §1
SF-295 = assay: Growth inhibition of human SF295 cells by sulforhodamine B colorimetric method; format: functional; method in brief: as §1
MKN-74 = assay: Growth inhibition of human MKN74 cells by sulforhodamine B colorimetric method; format: functional; method in brief: as §1
SNB-75 = assay: Growth inhibition of human SNB75 cells by sulforhodamine B colorimetric method; format: functional; method in brief: as §1
NCI-H522 = assay: Growth inhibition of human NCI-H522 cells by sulforhodamine B colorimetric method; format: functional; method in brief: as §1
[2] = Selectivity index, ratio of IC50 for mouse HDAC6 to IC50 for human HDAC1
Method in brief: (§2)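 FLAG-tagged HDAC1 or HDAC6 was expressed in cells grown 24 h in DMEM, then lysed in Tris/NaCl/EDTA/NP40 buffer. The enzyme was immunoprecipitated with anti-FLAG M2 and eluted with FLAG peptide. It was incubated with Ac-KGLGK(Ac)-MCA (2 mM stock) and 100 μM DTT at 37 °C for 30 min, then trypsin at 37 °C for 15 min. AMC fluorescence was read. IC50 is the mean±SD of ≥3 curves. The ratios are computed from these IC50s.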

HCT-15 = assay: Growth inhibition of human HCT15 cells by sulforhodamine B colorimetric method; format: functional; method in brief: as §1
NCI-H23 = assay: Growth inhibition of human NCI-H23 cells by sulforhodamine B colorimetric method; format: functional; method in brief: as §1
[3] = biological target: Histone deacetylase 1 (Homo sapiens) (UniProt Q13547); assay: Ratio of FK228 IC50 to compound IC50 for human HDAC1 using Ac-KGLGK(Ac)-MCA as substrate after 30 mins by fluorescence assay; method in brief: as §2
Sequence of Histone deacetylase 1 (Homo sapiens) (Q13547 whole entry): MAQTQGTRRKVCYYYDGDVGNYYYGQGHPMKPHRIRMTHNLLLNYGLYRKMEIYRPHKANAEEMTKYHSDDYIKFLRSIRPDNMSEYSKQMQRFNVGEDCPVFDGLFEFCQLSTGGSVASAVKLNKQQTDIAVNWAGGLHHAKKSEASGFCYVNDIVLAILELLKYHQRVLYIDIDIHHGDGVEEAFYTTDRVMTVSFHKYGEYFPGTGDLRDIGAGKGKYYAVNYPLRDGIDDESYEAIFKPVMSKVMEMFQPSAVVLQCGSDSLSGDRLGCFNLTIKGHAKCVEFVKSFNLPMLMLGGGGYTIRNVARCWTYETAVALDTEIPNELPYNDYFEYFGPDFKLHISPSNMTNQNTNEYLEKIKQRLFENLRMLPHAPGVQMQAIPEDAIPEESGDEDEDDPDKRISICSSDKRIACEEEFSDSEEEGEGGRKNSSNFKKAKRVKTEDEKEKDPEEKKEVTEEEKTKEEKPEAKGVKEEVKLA

[4] = Growth inhibition of human HBC4 cells by sulforhodamine B colorimetric method; format: functional; method in brief: as §1
MCF7 = assay: Growth inhibition of human MCF7 cells by sulforhodamine B colorimetric method; format: functional; method in brief: as §1
DU-145 = assay: Growth inhibition of human DU145 cells by sulforhodamine B colorimetric method; format: functional; method in brief: as §1
HT-29 = assay: Growth inhibition of human HT-29 cells by sulforhodamine B colorimetric method; format: functional; method in brief: as §1
[5] = Growth inhibition of human RXF631L cells by sulforhodamine B colorimetric method; format: functional; settings: RXF 631; method in brief: as §1
[6] = Growth inhibition of human BSY1 cells by sulforhodamine B colorimetric method; format: functional; settings: BSY-1; method in brief: as §1
[7] = Growth inhibition of human HBC5 cells by sulforhodamine B colorimetric method; format: functional; method in brief: as §1
[8] = biological target: Protein deacetylase HDAC6 (Mus musculus, UniProt Q9Z2V5); assay: Inhibition of mouse HDAC6 using Ac-KGLGK(Ac)-MCA as substrate after 30 mins by fluorescence assay
Sequence of Protein deacetylase HDAC6 (Q9Z2V5 whole entry): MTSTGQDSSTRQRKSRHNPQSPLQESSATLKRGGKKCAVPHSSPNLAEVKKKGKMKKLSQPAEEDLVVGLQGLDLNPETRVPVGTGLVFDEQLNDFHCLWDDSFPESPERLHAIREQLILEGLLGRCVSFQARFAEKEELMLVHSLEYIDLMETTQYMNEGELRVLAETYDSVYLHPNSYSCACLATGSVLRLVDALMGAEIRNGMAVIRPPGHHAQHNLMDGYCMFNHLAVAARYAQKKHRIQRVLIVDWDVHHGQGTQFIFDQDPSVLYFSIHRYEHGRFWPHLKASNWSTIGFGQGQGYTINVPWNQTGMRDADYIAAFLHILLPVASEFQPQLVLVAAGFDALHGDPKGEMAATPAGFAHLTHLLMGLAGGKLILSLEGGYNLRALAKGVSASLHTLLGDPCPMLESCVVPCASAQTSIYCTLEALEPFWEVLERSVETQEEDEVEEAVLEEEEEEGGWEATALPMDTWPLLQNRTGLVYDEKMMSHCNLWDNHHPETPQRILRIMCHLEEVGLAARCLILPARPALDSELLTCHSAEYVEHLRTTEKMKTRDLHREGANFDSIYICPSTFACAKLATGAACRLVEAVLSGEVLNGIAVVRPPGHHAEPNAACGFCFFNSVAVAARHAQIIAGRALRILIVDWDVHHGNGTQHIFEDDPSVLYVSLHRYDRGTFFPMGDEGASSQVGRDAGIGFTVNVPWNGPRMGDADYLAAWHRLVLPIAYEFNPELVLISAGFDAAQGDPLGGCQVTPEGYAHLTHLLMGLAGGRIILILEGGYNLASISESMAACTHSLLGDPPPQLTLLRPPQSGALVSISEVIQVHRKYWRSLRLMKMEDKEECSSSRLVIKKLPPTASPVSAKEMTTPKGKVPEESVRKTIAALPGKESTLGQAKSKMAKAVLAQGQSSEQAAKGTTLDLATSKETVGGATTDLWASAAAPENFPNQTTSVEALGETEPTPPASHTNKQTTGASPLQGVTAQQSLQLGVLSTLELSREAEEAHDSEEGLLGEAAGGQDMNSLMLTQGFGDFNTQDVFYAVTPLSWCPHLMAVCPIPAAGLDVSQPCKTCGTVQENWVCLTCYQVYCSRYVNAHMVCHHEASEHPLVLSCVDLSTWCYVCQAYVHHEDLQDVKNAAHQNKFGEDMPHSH

LOX IMVI = assay: Growth inhibition of human LOXIMVI cells by sulforhodamine B colorimetric method; format: functional; method in brief: as §1
MKN-28 = assay: Growth inhibition of human MKN28 cells by sulforhodamine B colorimetric method; format: functional; method in brief: as §1
ACHN = assay: Growth inhibition of human ACHN cells by sulforhodamine B colorimetric method; format: functional; method in brief: as §1
MDA-MB-231 = assay: Growth inhibition of human MDA-MB-231 cells by sulforhodamine B colorimetric method; format: functional; method in brief: as §1
MKN-7 = assay: Growth inhibition of human MKN7 cells by sulforhodamine B colorimetric method; format: functional; method in brief: as §1
NCI-H226 = assay: Growth inhibition of human NCI-H226 cells by sulforhodamine B colorimetric method; format: functional; method in brief: as §1
OVCAR-3 = assay: Growth inhibition of human OVCAR3 cells by sulforhodamine B colorimetric method; format: functional; method in brief: as §1
MKN-45 = assay: Growth inhibition of human MKN45 cells by sulforhodamine B colorimetric method; format: functional; method in brief: as §1
OVCAR-4 = assay: Growth inhibition of human OVCAR4 cells by sulforhodamine B colorimetric method; format: functional; method in brief: as §1
HCT-116 = assay: Growth inhibition of human HCT116 cells by sulforhodamine B colorimetric method; format: functional; method in brief: as §1
SNB-78 = assay: Growth inhibition of human SNB78 cells by sulforhodamine B colorimetric method; format: functional; method in brief: as §1
A549 = assay: Growth inhibition of human A549 cells by sulforhodamine B colorimetric method; format: functional; method in brief: as §1
DMS-114 = assay: Growth inhibition of human DMS114 cells by sulforhodamine B colorimetric method; format: functional; method in brief: as §1
[9] = Growth inhibition of human HCC2998 cells by sulforhodamine B colorimetric method; format: functional; settings: HCC 2998; method in brief: as §1
SF-539 = assay: Growth inhibition of human SF539 cells by sulforhodamine B colorimetric method; format: functional; method in brief: as §1
OVCAR-8 = assay: Growth inhibition of human OVCAR8 cells by sulforhodamine B colorimetric method; format: functional; method in brief: as §1
SF-268 = assay: Growth inhibition of human SF268 cells by sulforhodamine B colorimetric method; format: functional; method in brief: as §1
SK-OV-3 = assay: Growth inhibition of human SKOV3 cells by sulforhodamine B colorimetric method; format: functional; method in brief: as §1
PC-3 = assay: Growth inhibition of human PC3 cells by sulforhodamine B colorimetric method; format: functional; method in brief: as §1
KM12 = assay: Growth inhibition of human KM12 cells by sulforhodamine B colorimetric method; format: functional; method in brief: as §1
NCI-H460 = assay: Growth inhibition of human NCI-H460 cells by sulforhodamine B colorimetric method; format: functional; method in brief: as §1
Histone deacetylase = assay: Inhibition of class 1 HDAC (unknown origin); format: protein assay, Homo sapiens

CC(C)[C@H]1NC(=O)[C@H]2CSSCC/C=C/[C@H](CC(=O)N[C@H](C(C)C)C(=O)N2)OC(=O)C[C@@H]1O [spiruchostatin D]
GI50 (St-4): 16 nM
GI50 [1]: 2 nM
GI50 (DMS-273): 5.1 nM
GI50 (OVCAR-5): 1.2 nM
GI50 (U-251): 2.7 nM
GI50 (SF-295): 5.1 nM
GI50 (MKN-74): 2.9 nM
GI50 (SNB-75): 1.9 nM
GI50 (NCI-H522): 0.39 nM
Ratio IC50 [2]: 320
GI50 (HCT-15): 210 nM
GI50 (NCI-H23): 2.5 nM
Ratio IC50 [3]: 3
GI50 [4]: 4.1 nM
GI50 (MCF7): 2.9 nM
GI50 (DU-145): 4 nM
GI50 (HT-29): 2.2 nM
GI50 [5]: 5.9 nM
GI50 [6]: 5.2 nM
GI50 [7]: 18 nM
IC50 [8]: 240 nM
GI50 (LOX IMVI): 1.8 nM
GI50 (MKN-28): 9.5 nM
GI50 (ACHN): 21 nM
GI50 (MDA-MB-231): 1.7 nM
GI50 (MKN-7): 5.8 nM
GI50 (NCI-H226): 4 nM
GI50 (OVCAR-3): 2.2 nM
GI50 (MKN-45): 9.6 nM
GI50 (OVCAR-4): 4.7 nM
GI50 (HCT-116): 1.3 nM
GI50 (SNB-78): 41 nM
GI50 (A549): 0.97 nM
GI50 (DMS-114): 3.6 nM
GI50 [9]: 1.5 nM
GI50 (SF-539): 0.58 nM
GI50 (OVCAR-8): 2.7 nM
GI50 (SF-268): 3.5 nM
GI50 (SK-OV-3): 2.3 nM
GI50 (PC-3): 8.7 nM
GI50 (KM12): 2.6 nM
GI50 (NCI-H460): 2.8 nM

CCC(C)[C@H]1NC(=O)[C@H]2CSSCC/C=C/[C@H](CC(=O)N[C@H](C)C(=O)N2)OC(=O)C[C@@H]1O (stereo partly drawn) [spiruchostatin B]
IC50 (Histone deacetylase): 2.2 nM
